Laboratory results published in ChEMBL document CHEMBL5674882, “Benzolactam-related compounds promote apoptosis of HIV-infected human cells via protein kinase C-induced HIV latency reversal” (J Biol Chem, 2019).
Activity calls are given as the source filed them. The rule behind the calls is not given here.

What was measured:
[1] = molecular target: T1, Protein kinase C (PKC) (Homo sapiens) (UniProt O94806+P41743+P17252+P05129+Q05655+P05771+Q05513+Q02156+P24723+Q15139+Q04759); test: (§1) Activation of PKC in human ACH-2 cells infected with latent HIV-1 assessed as reversal of HIV-1 latency by measuring increase in p24 antigen level incubated for 48 hrs by chemiluminescent enzyme immunoassay; assay type: cell-based; conditions: ACH-2 cell line, filed as activator
Protein kinase C (PKC) = test: as §1; assay type: cell-based; conditions: ach-2 cell line
[2] = molecular target: T1, Protein kinase C (PKC) (Homo sapiens); test: Activation of PKC CD4+ T-cells purified from HIV-infected patient assessed as increase in transcription of HIV mRNA at 1 uM incubated for 24 hrs by qRT-PCR method; assay type: cell-based; conditions: CD4+ T cell, filed as activator
In short: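 CD4+ T-cells purified from PBMC of eight cART-treated HIV+ patients (cART ≥5 years, plasma viral load <20 copies/ml), plated at 2.5 × 10^6 cells/ml and treated 24 h. Total RNA extracted; HIV RNA quantified by qRT-PCR against a plasmid standard curve, normalized per ng input RNA, and expressed as fold over untreated cells. Medians of eight individuals; Mann-Whitney U test.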

ACH-2 cell line [3] = test: Induction of apoptosis in human ACH-2 cells assessed as caspase-3 activation at 1 uM incubated for 24 hrs by flow cytometry; assay type: functional
In short: (§2)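 Cells fixed in 1% paraformaldehyde, permeabilized, stained 30 min on ice with anti-active caspase-3 mAb, and analysed by flow cytometry. Three independent experiments.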

CD4+ T cell = test: Induction of apoptosis in CCL19-induced human CD4+ T-cells infected with latent HIV-1 assessed as caspase-3 activation at 1 uM incubated for 48 hrs by FACS; assay type: functional, cell-based
In short: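 Latency model: healthy-donor CD4+ T-cells given 100 nM CCL19 for 2 days, infected with HIV-1 NL4-3, kept 5 days in IL-2. Stimulated 2 days with 1 µM drug or 100 nM PMA plus 2 µM ionomycin. Cells fixed and permeabilized, co-stained with anti-p24 and anti-active caspase-3 mAbs; active caspase-3 read by flow cytometry separately in p24+ and p24− cells. Two donors.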

[4] = Toxicity in human PBMC assessed as reduction in cell viability after 5 days by WST8 assay; assay type: cell-based; conditions: time 5 day
In short: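 PBMC from a healthy donor exposed to drug, with viability determined at day 5. CC50 is the concentration reducing viability by 50%.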

[5] = molecular target: T1, Protein kinase C (PKC) (Homo sapiens); test: Activation of PKC in human ACH-2 cells infected with latent HIV-1 assessed as reversal of HIV-1 latency by measuring increase in p24 antigen level at 5 to 50 nM incubated for 48 hrs in presence of 100 nM GSK525762A by chemiluminescent enzyme immunoassay; assay type: cell-based; conditions: ACH-2 cell line, dose 5-50 nM
In short: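 ACH-2 cells treated 48 h with 5–50 nM of the test agent, alone or combined with 100 nM GSK525762A (BRD4 inhibitor). Supernatant p24 measured by chemiluminescent immunoassay. Synergy or antagonism scored with the Bliss independence model (Δfaxy >0 synergy, <0 antagonism). Three independent experiments, mean ± S.D.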

[6] = molecular target: T1, Protein kinase C (PKC) (Homo sapiens); test: Synergistic activation of PKC in human U1 cells infected with latent HIV-1 assessed as reversal of HIV-1 latency by measuring increase in p24 antigen level at 25 nM incubated for 48 hrs in presence of 100 nM JQ1 by chemiluminescent enzyme immunoassay relative to compound alone; assay type: cell-based; conditions: filed as activator
In short: (§3)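 U1 cells at 5 × 10^5 cells/ml incubated 48 h with test agent alone or plus 100 nm JQ1. Supernatant p24 antigen quantified by automated immunoassay. Fold reactivation computed versus the same agent without JQ1. Mean ± S.D. of three independent experiments.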

[7] = molecular target: T1, Protein kinase C (PKC) (Homo sapiens); test: Activation of PKC in human J-Lat 6.3 cells infected with latent HIV-1 assessed as reversal of HIV-1 latency by measuring increase of GFP-positive cells at 10 uM in presence of PKC delta inhibitor Rottlerin incubated for 24 hrs by flow cytometry; assay type: cell-based
In short: (§4)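 J-Lat 6.3 cells pretreated 3 h with a PKC inhibitor: Gö 6983 1 µM, Gö 6976 1 µM, GF 109203X 1 µM, PKCθ/δ inhibitor 10 µM, or Rottlerin 1 µM. Then exposed to 10 µM compound for 24 h; GFP-positive cells counted by flow cytometry. Mean ± S.D.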

J-Lat 6.3 (Homo sapiens) = test: Induction of apoptosis in human J-Lat 6.3 cells at 1 uM incubated for 48 hrs after pre-incubated for 2 hrs with 20 uM caspase inhibitor Q-VD-Oph by propidium iodide/annexin-V staining based flow cytometry
[8] = molecular target: T1, Protein kinase C (PKC) (Homo sapiens); test: Activation of PKC in human J-Lat 6.3 cells infected with latent HIV-1 assessed as reversal of HIV-1 latency by measuring increase of GFP-positive cells at 10 uM in presence of PKC theta/delta/epsilon/eta inhibitor PKCtheta/delta inhibitor incubated for 24 hrs by flow cytometry; assay type: cell-based; in short: as §4
[9] = Toxicity in human CD4+ T-cells assessed as elevation of supernatant cytokine concentrations of IL-6 incubated for 24 hrs by bead-based immunoassay; conditions: cd4+ t cell
In short: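 Purified CD4+ T-cells from healthy donors treated 24 h with 1 μm drug, 1 μm JQ1, or the combination. IL-2, IL-5, IL-6, IL-13, TNFα and IFN-γ in supernatants measured by flow-cytometry bead-based Th1/Th2 immunoassay. Run in duplicate.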

[10] = molecular target: T1, Protein kinase C (PKC) (Homo sapiens); test: Synergistic activation of PKC in human U1 cells infected with latent HIV-1 assessed as reversal of HIV-1 latency by measuring increase in p24 antigen level at 50 nM incubated for 48 hrs in presence of 100 nM JQ1 by chemiluminescent enzyme immunoassay relative to compound alone; assay type: cell-based; conditions: filed as activator; in short: as §3
[11] = Induction of apoptosis in human CEM A3.01 cells assessed as caspase-3 activation at 1 uM incubated for 24 hrs by flow cytometry; assay type: functional; in short: as §2
ACH-2 cell line [12] = test: Induction of apoptosis in human ACH-2 cells at 1 uM incubated for 48 hrs by propidium iodide/annexin-V staining based flow cytometry (reference value: 3.16%); assay type: functional
U1 = test: Induction of apoptosis in human U1 cells at 1 uM incubated for 48 hrs after pre-incubated for 2 hrs with 20 uM caspase inhibitor Q-VD-Oph by propidium iodide/annexin-V staining based flow cytometry; assay type: functional, cell-based
In short: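 ACH-2 or U1 cells pretreated 2 h with 20 µM pan-caspase inhibitor Q-VD-Oph, then exposed to 1 µM compound for 48 h. Annexin-V/PI staining by flow cytometry; apoptotic proportions compared with and without Q-VD-Oph. Mean ± S.D.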

[13] = molecular target: T1, Protein kinase C (PKC) (Homo sapiens); test: Activation of PKC in human J-Lat 6.3 cells infected with latent HIV-1 assessed as reversal of HIV-1 latency by measuring increase of GFP-positive cells at 10 uM in presence of pan-PKC inhibitor Go-6983 incubated for 24 hrs by flow cytometry; assay type: cell-based; in short: as §4
[14] = Toxicity in human U-937 cells assessed as reduction in cell viability after 48 hrs by WST8 assay; assay type: cell-based
In short: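 Parental, uninfected lines (A3.01 for ACH-2, U937 for U1) at 5 × 10^5 cells/ml cultured with or without drug. Viable cells read at 48 h (day 2) and expressed as % of untreated control. CC50 taken as the concentration lowering viability by 50%.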

SMILES: CCCCCCCCCCc1ccc2c(c1)N(C)[C@@H](C(C)C)C(=O)N[C@H](CO)C2
- Activity [1]: Dose-Dependent Effect
- EC50 (Protein kinase C (PKC)): 0.025 µM
- Activity [2]: Active
- Activity (ACH-2 cell line [3]): 23%
- Activity (CD4+ T cell): Active
- CC50 at 120 h [4]: 39.9 µM
- Activity [5]: inactive
- fold change (FC) [6]: 22.9
- Activity [7]: inactive
- Activity (J-Lat 6.3 (Homo sapiens)): inactive
- Activity [8]: inactive
- Activity [9]: Toxic
- fold change (FC) [10]: 4.5
- Activity [11]: 2.01%
- Activity (ACH-2 cell line [12]): 58%
- Activity (U1): inactive
- Activity [13]: inactive
- CC50 at 48 h [14]: 61.2 µM
